Experimental data taken from article PMC7771113 (International Journal for Parasitology: Drugs and Drug …, 2020).
Where two headings read alike, the source gives them in different places.

Assays:
T. gondii = conditions: cited from earlier work
[1] = tested on: H4 acetylation in T. gondii; conditions: ref Bougdour et al., 2009; cited from earlier work
[2] = tested on: T. gondii RH-ACP-YFP tachyzoite mitochondria; assay: MitoTracker fluorescence analysis of parasite mitochondria; type: cell-based, Toxoplasma gondii; conditions: 1 μM TST, 0.1 μM SAHA, 24 h
Method in brief: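 NDHF fibroblasts infected with RH-ACP-YFP tachyzoites were treated for 24 h, then incubated with 50 nM MitoTracker Red CMXRos for 45 min. Mitochondrial membrane potential and partitioning were assessed by confocal and SR-SIM imaging. Two independent experiments.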

[3] = tested on: T. gondii EGS strain (atypical, I/III); assay: Antiproliferative assay, tachyzoites of EGS strain; type: cell-based; conditions: Toxoplasma gondii, 48 h, read-out: T. gondii EGS IC50
[4] = Cytotoxicity assay in host cells; type: cell-based; conditions: mouse, primary microglial cultures (mixed astrocytes/microglia)
[5] = tested on: histone H3 (Lys 9/14) acetylation in T. gondii; assay: Western blot of histone H3 acetylation in treated tachyzoites; type: cell-based, Toxoplasma gondii; conditions: 0,2 μM SAHA, 1 μM TST, 48 h
Method in brief: (§1)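 Infected NDHF fibroblasts were treated for 48 h. Tachyzoites were released by 30G needle passage, pelleted at 2000 rcf for 10 min and filter-purified; 10^6 parasites were cryolysed with protease inhibitors. Primary antibodies, 1 h: H3 and acetyl-H3 Lys9/14 each 1:1000; H4 1:3000, acetyl-H4 Lys16 1:1000; α-tubulin 1:1000, acetylated α-tubulin 1:2000. Detection by HRP secondaries and ECL. Bands from three experiments were normalised to GAPDH, and acetylated/total ratios were computed.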

T. gondii α-tubulin = assay: Western blot of α-tubulin and acetylated α-tubulin in treated tachyzoites; type: cell-based, Toxoplasma gondii; conditions: 1 μM TST, 0.1 μM SAHA, 48 h
Method in brief: as §1

NDHF fibroblasts = assay: Cytotoxicity assay in host cells; type: cell-based, Human
[6] = Cytotoxicity assay in host cells; type: cell-based, Human; conditions: human, NDHF fibroblasts; for CC50 at 48 h: NDHF CC50, 48h
[7] = tested on: histone H4 (lys16) acetylation in T. gondii; assay: Western blot of histone H4 acetylation in treated tachyzoites; type: cell-based, Toxoplasma gondii; conditions: 0,2 μM SAHA, 1 μM TST, 48 h
Method in brief: as §1

[8] = tested on: bradyzoites of the EGS strain; assay: Activity against bradyzoites of the EGS strain in 96 h-infected NDHF fibroblasts; type: cell-based, Toxoplasma gondii; conditions: 48 h; for proliferation or viability of bradyzoites: 1 and 5 μM TST, 0.1 μM SAHA
Method in brief: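 Tachyzoites of the EGS strain expressing SAG1mCherry/BAG1sfGFP were grown in NDHF fibroblasts for 96 h, when bradyzoite conversion and spontaneous cyst formation are higher, then treated for 48 h. DMSO was at most 0.1% (v/v). Bradyzoites were imaged by fluorescence microscopy and fluorescence intensity was quantified. Two independent experiments; one-way ANOVA with Bonferroni test.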

[9] = tested on: T. gondii ME49 strain (type II) tachyzoites; assay: Effect on tachyzoites of the ME49 strain in NDHF fibroblasts; type: cell-based, Toxoplasma gondii; conditions: 1 μM TST, 0.1 μM SAHA, 24 h
T. gondii RH tachyzoites = assay: Fluorescence microscopy of cell division and apicoplast; type: cell-based, Toxoplasma gondii; conditions: 1 μM TST, 0.1 μM SAHA, 24 h; for effect on apicoplast: ACP-YFP tachyzoites
Method in brief: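 NDHF fibroblasts were infected with RH-ACP-YFP tachyzoites and treated for 24 h, then fixed 40 min in 4% formaldehyde/PBS and permeabilised 15 min in 0.5% Triton X-100. Staining used anti-SAG1 and rabbit anti-centrin1 (1:1000), Alexa secondaries (1:800) and Hoechst (0.5 μg/mL). Daughter budding was also examined in RH-infected cells with anti-IMC1 (1:1000). Imaging by confocal and SR-SIM; two independent experiments.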

[10] = tested on: i. p. (intra peritoneal) macrophages; assay: Cytotoxicity assay in host cells; type: cell-based, mouse; conditions: read-out: Macrophages CC50; 48h
[11] = tested on: T. gondii RH strain (type I) tachyzoites; assay: Antiproliferative assay, tachyzoites of RH strain in LLC-MK2 cells; type: cell-based; conditions: Toxoplasma gondii

| Compound | effect on parasite mitochondria (Mitotracker) [2] | CC50 at 48 h [4] | acetylation levels of H3 (Lys 9/14), rH3ac/rH3 [5] | CC50 at 48 h [6] | acetylation levels of H4 (lys16), rH4ac/rH4 [7] | proliferation or viability of bradyzoites [8] | tachyzoite proliferation, ME49 strain [9] | effect on cell division / daughter cell budding (T. gondii RH tachyzoites) | effect on apicoplast (T. gondii RH tachyzoites) | CC50 [10] | further results |
| --- | --- | --- | --- | --- | --- | --- | --- | --- | --- | --- | --- |
| CCc1nc(N)nc(N)c1-c1ccc(Cl)cc1 [pyrimethamine] |  |  |  |  |  |  |  |  |  |  | IC50 (T. gondii; read-out: IC50 against T. gondii, ref Dubar et al., 2011, Martins-Duarte, 2006): 0.12 µM |
| FR235222 |  |  |  |  |  |  |  |  |  |  | H4 acetylation [1]: increased H4 acetylation |
| CN1CCc2c(c3ccccc3n2Cc2ccc(C(=O)NO)cc2)C1 [TST, Tubastatin A] | reduction of the labeling intensity of mitochondria | > 20 µM | decrease below the levels of the untreated cells | > 20 µM | significant increase | inhibited significantly | inhibit tachyzoite proliferation significantly | formation of a rounded mass of parasites | Alteration at the apicoplast partition | 13.5 µM | IC50 [3]: 0.29 µM; tubulin acetylation levels, ratio rTubac/rTub (T. gondii α-tubulin): no change; CC50 times higher than the IC50 obtained for T. gondii (NDHF fibroblasts; CC50 in NDHF after 120 h): 57 times; selective index (NDHF fibroblasts; in different types of mammalian cells after 48 h of treatment): at least 20; CC50 at 120 h ([6]; CC50, NDHF fibroblasts, treatment for 120 h with higher concentrations (20–80 μM)): 29.9 µM; IC90 ([11]; LLC-MK2): 5 µM; IC50 ([11]; LLC-MK2, 24 h): 0.019 ± 0.001 µM; IC50 ([11]; LLC-MK2, 48 h, read-out: T. gondii RH IC50): 0.52 µM |
| O=C(CCCCCCC(=O)Nc1ccccc1)NO [SAHA, Suberoylanilide Hydroxamic Acid] | mitochondrion fragmentation | > 20 µM | modest increase | > 20 µM | modest increase | inhibited significantly | inhibit tachyzoite proliferation significantly | masses of damaged parasites showing several centrosomes | apicoplast fragmentation | 4.61 µM | amount of bradyzoites in the culture ([8]; 0.2 μM SAHA): maintained the same amount of bradyzoites in the culture as in the control |
| COc1cccc(CC(=O)Nc2ccc(C(=O)NO)cc2)c1 [N-hydroxy-4-[2-(3-methoxyphenyl)acetamido]benzamid] |  |  |  |  |  |  |  |  |  |  | IC50 (T. gondii; RH strain, ref Loeuillet et al., 2018): 0.35 µM |
